Laboratory results taken from ChEMBL document CHEMBL1157589, “Antifungal 3,5-disubstituted furanones: From 5-acyloxymethyl to 5-alkylidene derivatives” (Bioorg Med Chem, 2010).
≈ marks a conversion by molar mass, not a printed value.

Legend:
Candida albicans [1] = experiment: Antifungal activity against Candida albicans ATCC 44859 after 48 hrs by microdilution method; type: functional; settings: ATCC 44859, 48 h
Summary of the method: (§1)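 Yeasts held on Sabouraud dextrose agar. MIC by NCCLS M27-A broth microdilution in RPMI 1640 with L-glutamine, buffered with 0.165 M MOPS to pH 7.0. Compounds in DMSO (≤2% final), twofold dilutions 500–0.48. Final inoculum 5 × 10³ ± 0.2 cfu mL⁻¹. Incubated at 35 °C; absorbance at 540 nm read at 24 and 48 h. MIC is 80% growth inhibition versus control; run twice in duplicate.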

Candida albicans [2] = experiment: Antifungal activity against Candida albicans ATCC 90028 after 24 hrs by microdilution method; type: functional; settings: ATCC 90028, 24 h; summary of the method: as §1
Candida albicans [3] = experiment: Antifungal activity against Candida albicans ATCC 90028 after 48 hrs by microdilution method; type: functional; settings: ATCC 90028, 48 h; summary of the method: as §1
Candida parapsilosis [4] = experiment: Antifungal activity against Candida parapsilosis ATCC 22019 after 24 hrs by microdilution method; type: functional; settings: Lodderomyces parapsilosis, ATCC 22019, 24 h; summary of the method: as §1
Candida parapsilosis [5] = experiment: Antifungal activity against Candida parapsilosis ATCC 22019 after 48 hrs by microdilution method; type: functional; settings: Lodderomyces parapsilosis, ATCC 22019, 48 h; summary of the method: as §1
Pichia kudriavzevii [6] = experiment: Antifungal activity against Candida krusei ATCC 6258 after 24 hrs by microdilution method; type: functional; settings: ATCC 6258, 24 h; summary of the method: as §1
Pichia kudriavzevii [7] = experiment: Antifungal activity against Candida krusei ATCC 6258 after 48 hrs by microdilution method; type: functional; settings: ATCC 6258, 48 h; summary of the method: as §1
Pichia kudriavzevii [8] = experiment: Antifungal activity against Candida krusei E28 after 24 hrs by microdilution method; type: functional; settings: E28, 24 h; summary of the method: as §1
Pichia kudriavzevii [9] = experiment: Antifungal activity against Candida krusei E28 after 48 hrs by microdilution method; type: functional; settings: E28, 48 h; summary of the method: as §1
Candida tropicalis [10] = experiment: Antifungal activity against Candida tropicalis 156 after 24 hrs by microdilution method; type: functional; settings: Candida tropicalis, 156, 24 h; summary of the method: as §1
Candida tropicalis [11] = experiment: Antifungal activity against Candida tropicalis 156 after 48 hrs by microdilution method; type: functional; settings: Candida tropicalis, 156, 48 h; summary of the method: as §1
Nakaseomyces glabratus [12] = experiment: Antifungal activity against Candida glabrata 20/I after 24 hrs by microdilution method; type: functional; summary of the method: as §1
Nakaseomyces glabratus [13] = experiment: Antifungal activity against Candida glabrata 20/I after 48 hrs by microdilution method; type: functional; summary of the method: as §1
Clavispora lusitaniae [14] = experiment: Antifungal activity against Candida lusitaniae 2446/I after 24 hrs by microdilution method; type: functional; summary of the method: as §1
Clavispora lusitaniae [15] = experiment: Antifungal activity against Candida lusitaniae 2446/I after 48 hrs by microdilution method; type: functional; summary of the method: as §1
Trichosporon beigelii [16] = experiment: Antifungal activity against Trichosporon beigelii 1188 after 24 hrs by microdilution method; type: functional; settings: Trichosporon beigelii, 1188, 24 h; summary of the method: as §1
Trichosporon beigelii [17] = experiment: Antifungal activity against Trichosporon beigelii 1188 after 48 hrs by microdilution method; type: functional; settings: Trichosporon beigelii, 1188, 48 h; summary of the method: as §1
Aspergillus fumigatus [18] = experiment: Antifungal activity against Aspergillus fumigatus 231 after 24 hrs by microdilution method; type: functional; settings: Aspergillus fumigatus, 231, 24 h
Summary of the method: (§2)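 Filamentous strains held on Sabouraud dextrose agar. NCCLS M27-A broth microdilution in RPMI 1640 with L-glutamine and 0.165 M MOPS, pH 7.0. DMSO diluent ≤2% final; twofold dilutions 500–0.48. Inoculum 5 × 10³ ± 0.2 cfu mL⁻¹ final.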

Aspergillus fumigatus [19] = experiment: Antifungal activity against Aspergillus fumigatus 231 after 48 hrs by microdilution method; type: functional; settings: Aspergillus fumigatus, 231, 48 h; summary of the method: as §2
Lichtheimia corymbifera [20] = experiment: Antifungal activity against Absidia corymbifera 272 after 24 hrs by microdilution method; type: functional; settings: Lichtheimia corymbifera, 272, 24 h; summary of the method: as §2
Lichtheimia corymbifera [21] = experiment: Antifungal activity against Absidia corymbifera 272 after 48 hrs by microdilution method; type: functional; settings: Lichtheimia corymbifera, 272, 48 h; summary of the method: as §2
[22] = system: Trichophyton mentagrophytes; experiment: Antifungal activity against Trichophyton mentagrophytes 445 after 72 hrs by microdilution method; type: functional; settings: Trichophyton mentagrophytes, 445, 72 h
Summary of the method: (§3)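 Dermatophyte held on Sabouraud dextrose agar. M27-A microdilution in MOPS-buffered (0.165 M, pH 7.0) RPMI 1640 with L-glutamine. DMSO ≤2% final; twofold dilutions 500–0.48. Inoculum 5 × 10³ ± 0.2 cfu mL⁻¹ final. Incubated at 35 °C; MIC read visually at 72 and 120 h as 80% inhibition of control growth; determined twice in duplicate.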

[23] = system: Trichophyton mentagrophytes; experiment: Antifungal activity against Trichophyton mentagrophytes 445 after 120 hrs by microdilution method; type: functional; settings: Trichophyton mentagrophytes, 445, 120 h; summary of the method: as §3
L1210 = experiment: Cytostatic activity against mouse L1210 cells after 72 hrs by XTT assay; type: functional, cell-based; settings: l1210
Summary of the method: (§4)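 Leukemia cells (L1210 ATCC CCL 219, CCRF-CEM ATCC CCL 119, HL-60 ATCC CCL 240) grown in 24-well plates in RPMI 1640 with fetal calf serum. Growth assessed 72 h after drug addition. Viability measured by XTT spectrophotometric assay; potency given as IC50.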

HL-60 = experiment: Cytostatic activity against human HL60 cells after 72 hrs by XTT assay; type: functional, cell-based; settings: hl-60; summary of the method: as §4
CCRF-CEM = experiment: Cytostatic activity against human CCRF-CEM cells after 72 hrs by XTT assay; type: functional, cell-based; summary of the method: as §4
Candida albicans [24] = experiment: Antifungal activity against Candida albicans ATCC 44859 after 24 hrs by microdilution method; type: functional; settings: ATCC 44859, 24 h; summary of the method: as §1
HeLa S3 = experiment: Cytostatic activity against human HeLaS3 cells after 48 hrs by XTT assay

| MIC80 (Candida albicans [1]) [µM] | MIC80 (Candida albicans [2]) [µM] | MIC80 (Candida albicans [3]) [µM] | MIC80 (Candida parapsilosis [4]) [µM] | MIC80 (Candida parapsilosis [5]) [µM] | MIC80 (Pichia kudriavzevii [6]) [µM] | MIC80 (Pichia kudriavzevii [7]) [µM] | MIC80 (Pichia kudriavzevii [8]) [µM] | MIC80 (Pichia kudriavzevii [9]) [µM] | MIC80 (Candida tropicalis [10]) [µM] | MIC80 (Candida tropicalis [11]) [µM] | MIC80 (Nakaseomyces glabratus [12]) [µM] | MIC80 (Nakaseomyces glabratus [13]) [µM] | MIC80 (Clavispora lusitaniae [14]) [µM] | MIC80 (Clavispora lusitaniae [15]) [µM] | MIC80 (Trichosporon beigelii [16]) [µM] | MIC80 (Trichosporon beigelii [17]) [µM] | MIC80 (Aspergillus fumigatus [18]) [µM] | MIC80 (Aspergillus fumigatus [19]) [µM] | MIC80 (Lichtheimia corymbifera [20]) [µM] | Structure (SMILES) | further results |
| --- | --- | --- | --- | --- | --- | --- | --- | --- | --- | --- | --- | --- | --- | --- | --- | --- | --- | --- | --- | --- | --- |
| 62.5 (≈ 18.6 µg/mL) | 125 (≈ 37.1 µg/mL) | 125 (≈ 37.1 µg/mL) | 125 (≈ 37.1 µg/mL) | 250 (≈ 74.3 µg/mL) | 250 (≈ 74.3 µg/mL) | 250 (≈ 74.3 µg/mL) | 250 (≈ 74.3 µg/mL) | 250 (≈ 74.3 µg/mL) | 250 (≈ 74.3 µg/mL) | 250 (≈ 74.3 µg/mL) | 62.5 (≈ 18.6 µg/mL) | 62.5 (≈ 18.6 µg/mL) | 125 (≈ 37.1 µg/mL) | 250 (≈ 74.3 µg/mL) | 125 (≈ 37.1 µg/mL) | 250 (≈ 74.3 µg/mL) | 62.5 (≈ 18.6 µg/mL) | 125 (≈ 37.1 µg/mL) | 125 (≈ 37.1 µg/mL) | CCOCC1C=C(c2ccc(Br)cc2)C(=O)O1 (centres undefined) | MIC80 (Lichtheimia corymbifera [21]): 125 µM (≈ 37.1 µg/mL); MIC80 [22]: 15.6 µM (≈ 4.64 µg/mL); MIC80 [23]: 15.6 µM (≈ 4.64 µg/mL); IC50 (L1210): Not Active; IC50 (HL-60): Not Active; IC50 (CCRF-CEM; Homo sapiens, CCRF-CEM, 72 h, read-out: IC50): 9.82 µM; MIC80 (Candida albicans [24]): 31.2 µM (≈ 9.29 µg/mL); IC50 (HeLa S3; Homo sapiens, HeLa S3, 48 h, read-out: IC50): 1940 nM |
| 125 (≈ 36.9 µg/mL) | 125 (≈ 36.9 µg/mL) | 250 (≈ 73.8 µg/mL) | 125 (≈ 36.9 µg/mL) | 125 (≈ 36.9 µg/mL) | 125 (≈ 36.9 µg/mL) | 250 (≈ 73.8 µg/mL) | 250 (≈ 73.8 µg/mL) | 250 (≈ 73.8 µg/mL) | 125 (≈ 36.9 µg/mL) | 250 (≈ 73.8 µg/mL) | 62.5 (≈ 18.4 µg/mL) | 250 (≈ 73.8 µg/mL) | 125 (≈ 36.9 µg/mL) | 250 (≈ 73.8 µg/mL) | 125 (≈ 36.9 µg/mL) | 125 (≈ 36.9 µg/mL) | 125 (≈ 36.9 µg/mL) | 250 (≈ 73.8 µg/mL) | 62.5 (≈ 18.4 µg/mL) | O=C1O/C(=C\CCO)C=C1c1ccc(Br)cc1 | MIC80 (Lichtheimia corymbifera [21]): 62.5 µM (≈ 18.4 µg/mL); MIC80 [22]: 31.2 µM (≈ 9.22 µg/mL); MIC80 [23]: 31.2 µM (≈ 9.22 µg/mL); IC50 (L1210): Not Active; IC50 (HL-60): Not Active; IC50 (CCRF-CEM; ccrf-cem): Not Active; MIC80 (Candida albicans [24]): 62.5 µM (≈ 18.4 µg/mL); IC50 (HeLa S3; hela s3): Not Active |
| > 125 | > 125 | > 125 | > 125 | > 125 | > 125 | > 125 | > 125 | > 125 | > 125 | > 125 | > 125 | > 125 | > 125 | > 125 | > 125 | > 125 | > 125 | > 125 | > 125 | O=C1O/C(=C\c2ccccc2)C=C1c1ccc(Br)cc1 | MIC80 (Lichtheimia corymbifera [21]): > 125 µM; MIC80 [22]: > 125 µM; MIC80 [23]: > 125 µM; IC50 (L1210): Not Active; IC50 (HL-60): Not Active; IC50 (CCRF-CEM; ccrf-cem): Not Active; MIC80 (Candida albicans [24]): > 125 µM; IC50 (HeLa S3; hela s3): Not Active |
